The values that follow come from article PMC7357868 (ACS chemical biology, 2019).

Data set [1] has as its target T1, hpol η (Homo sapiens, UniProt Q9Y253).
T1 sequence (Q9Y253 1-437): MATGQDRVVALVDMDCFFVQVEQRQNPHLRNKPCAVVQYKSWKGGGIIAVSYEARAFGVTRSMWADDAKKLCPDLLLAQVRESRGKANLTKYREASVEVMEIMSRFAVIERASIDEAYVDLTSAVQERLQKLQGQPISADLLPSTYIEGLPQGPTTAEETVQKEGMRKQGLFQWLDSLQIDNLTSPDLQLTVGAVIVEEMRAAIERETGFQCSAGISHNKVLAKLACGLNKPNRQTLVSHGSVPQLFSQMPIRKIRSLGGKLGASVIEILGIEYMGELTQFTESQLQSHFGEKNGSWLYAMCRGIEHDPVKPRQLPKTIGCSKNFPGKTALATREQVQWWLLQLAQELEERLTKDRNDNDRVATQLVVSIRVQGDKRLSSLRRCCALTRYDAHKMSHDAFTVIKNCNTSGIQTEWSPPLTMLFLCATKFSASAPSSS
Put plainly: TAMRA strand-displacement fluorescence assay of DNA polymerase activity. Format: biochemical. The settings on record: 95% CI in parentheses.

For data set [2], the target named is T2, hpol κ (Homo sapiens, UniProt Q9UBT6).
T2 sequence (Q9UBT6 19-526): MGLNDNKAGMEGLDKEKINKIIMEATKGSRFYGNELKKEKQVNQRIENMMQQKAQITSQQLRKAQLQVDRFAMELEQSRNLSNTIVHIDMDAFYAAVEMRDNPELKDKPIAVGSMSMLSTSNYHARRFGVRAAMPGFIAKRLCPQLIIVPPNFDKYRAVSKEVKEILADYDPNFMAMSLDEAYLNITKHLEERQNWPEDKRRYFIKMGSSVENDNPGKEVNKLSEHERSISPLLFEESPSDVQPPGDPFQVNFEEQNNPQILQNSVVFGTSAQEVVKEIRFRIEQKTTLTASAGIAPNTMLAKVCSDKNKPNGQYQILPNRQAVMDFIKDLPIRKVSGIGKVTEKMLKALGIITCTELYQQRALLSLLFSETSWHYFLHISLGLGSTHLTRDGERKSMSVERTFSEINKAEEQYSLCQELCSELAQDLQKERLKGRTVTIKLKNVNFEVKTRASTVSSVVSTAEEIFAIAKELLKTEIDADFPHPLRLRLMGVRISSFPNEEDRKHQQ
Briefly: Gel-based primer extension assay. Format: biochemical. The settings on record: 10 μM IAG-10, 1 nM hpol κ.

Data set [3] concerns the target T1, hpol η. Put plainly: Gel-based primer extension assay. Format: biochemical. As to conditions: 10 μM IAG-10, 2 nM hpol η.
Data set [4] deals with DNA pol I from Mycobacterium tuberculosis (Tb pol I) (Mycobacterium tuberculosis, UniProt P9WNU5). Put plainly: TAMRA strand-displacement selectivity assay, A-family pol. The settings on record: 10 μM IAG-10, 10 nM Tb pol I. Format: biochemical.
Chain of DNA pol I from Mycobacterium tuberculosis (Tb pol I) (P9WNU5 whole entry): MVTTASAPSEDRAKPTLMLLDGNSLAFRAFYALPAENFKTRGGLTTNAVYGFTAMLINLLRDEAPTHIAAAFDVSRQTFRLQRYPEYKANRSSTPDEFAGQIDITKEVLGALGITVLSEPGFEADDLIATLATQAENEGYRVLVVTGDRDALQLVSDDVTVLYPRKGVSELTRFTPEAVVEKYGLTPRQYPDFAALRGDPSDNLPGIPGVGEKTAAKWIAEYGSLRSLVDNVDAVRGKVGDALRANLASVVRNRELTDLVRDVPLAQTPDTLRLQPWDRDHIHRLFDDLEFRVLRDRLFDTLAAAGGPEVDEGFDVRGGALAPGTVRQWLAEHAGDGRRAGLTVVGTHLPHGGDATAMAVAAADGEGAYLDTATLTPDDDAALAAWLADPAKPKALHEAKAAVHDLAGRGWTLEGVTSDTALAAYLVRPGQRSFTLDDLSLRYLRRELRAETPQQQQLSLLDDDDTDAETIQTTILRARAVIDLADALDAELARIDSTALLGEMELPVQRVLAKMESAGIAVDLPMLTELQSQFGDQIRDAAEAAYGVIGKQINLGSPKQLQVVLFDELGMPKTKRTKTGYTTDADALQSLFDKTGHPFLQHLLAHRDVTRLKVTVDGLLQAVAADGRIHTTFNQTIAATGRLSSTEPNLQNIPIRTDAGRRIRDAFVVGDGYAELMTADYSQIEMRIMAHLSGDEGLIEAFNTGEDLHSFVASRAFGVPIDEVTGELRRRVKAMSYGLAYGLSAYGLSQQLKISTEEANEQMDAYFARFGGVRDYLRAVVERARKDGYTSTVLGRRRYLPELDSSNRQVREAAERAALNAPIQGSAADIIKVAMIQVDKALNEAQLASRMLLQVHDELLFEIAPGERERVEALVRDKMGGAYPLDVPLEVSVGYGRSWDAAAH
Data set [5] deals with hpol β (Homo sapiens, UniProt P06746). Put plainly: TAMRA strand-displacement selectivity assay, X-family pol. The settings on record: 10 μM IAG-10, 1 nM hpol β. Format: biochemical.
Data set [6] deals with T3, hpol η binding to primer-template DNA (Homo sapiens, UniProt Q9Y253).
T3 sequence (Q9Y253 1-437): T1 sequence (Q9Y253 1-437)
Put plainly: Fluorescence anisotropy DNA binding assay. The settings on record: inhibitor concentration near the IC50 for pol activity; 2 nM FAM-labeled p/t-DNA. A general note: Polarisation of emitted light reports the rotation of a fluorescent probe.

Data set [7] has as its target T2, hpol κ. Briefly: HPG chemical footprinting with LC-MS. The settings on record: 10 μM hpol κ, IAG-10 20 and 100 μM, 500 μM HPG.
For data set [8], the system named is hpol κ-proficient HAP-1 cells. Briefly: Clonogenic survival assay. Format: cell-based, human.
Data set [9] relates to hpol κ-deficient HAP-1 cells. Put plainly: Clonogenic survival assay. Format: cell-based, human.
Data set [10] deals with hpol κ-proficient HAP-1 cells. Put plainly: Alkaline comet assay. Format: cell-based, human. A digest of the protocol: (§1)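 100 000 HAP-1 cells per well, test compound 0.5 μM alone or with alkylating agent (100 μM), 1 h; DMSO control. Cells embedded in low-melting agarose (200–300 per well), lysed 1 h, alkaline unwinding (200 mM NaOH, 1 mM EDTA) 20 min RT, electrophoresis 21 V, 30 min, 4 °C, SYBR Gold stain. Read-out is % DNA in tail per cell; ≥20 cells per replicate, three biological replicates, mean ±SD.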

Data set [11] deals with hpol κ-deficient HAP-1 cells. Briefly: Alkaline comet assay. Format: cell-based, human. A digest of the protocol: as §1
In data set [12] the test system is hpol κ-proficient HAP-1 cells. Put plainly: supF mutagenesis assay. Format: cell-based, human. The settings on record: 1 μM IAG-10, 24 h. A digest of the protocol: (§2)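 HAP-1 cells at ~80% confluency (IMDM, 10% FBS) lipofected for 24 h with pSP189 supF plasmid (10 μg per 10 cm dish), ±1 μM test compound. Plasmid was unmodified or pretreated with 100 mM MMS (HEPES pH 7.5, RT, 1 h). Recovered plasmid DpnI-digested, electroporated into E. coli MBM7070, plated on ampicillin/IPTG/X-gal. Mutation frequency = white/(blue + white); ≥10 000 colonies per condition; biological triplicate, mean ±SD.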

The subject of data set [13] is hpol κ-deficient HAP-1 cells. Put plainly: supF mutagenesis assay. The settings on record: 1 μM IAG-10, 24 h. Format: cell-based, human. A digest of the protocol: as §2
The target of data set [14] is T2, hpol κ. Put plainly: Steady-state kinetic analysis of dTTP insertion. Format: biochemical. As to conditions: 0.5 nM hpol κ, 25 nM DNA, varying inhibitor concentration.
For data set [15], the target named is T1, hpol η. Briefly: Steady-state kinetic analysis of nucleotide insertion. Format: biochemical. The settings on record: increasing IAG-10 concentration.
Where [16] appears, read: 100 μM TMZ + 0.5 μM IAG-10, compared with TMZ alone.

`Cl.[H]/N=C(\N)NN=Cc1cn(C(=O)c2cccc3ccccc23)c2ccc(Cl)cc12` [IAG-10, (E)-2-((1-(1-naphthoyl)-5-chloro-1H-indol-3-yl)-methylene)hydrazine-1-carboximidamide hydrochloride]: the IC50 was 22.5 µM in data set [1] (IC50, 0.2 nM hpol η, 2 nM DNA) and 14.3 µM in data set [1] (IC50, 1 nM hpol η, 50 nM DNA). In addition, the “polymerase activity in presence of compound” value in data set [2] is listed as “only hpol κ was inhibited”; in [3], “only hpol κ was inhibited”; in [4], “only hpol κ activity was inhibited”; in data set [5], “only hpol κ activity was inhibited”. In addition, the “increase in the Kd,DNA” value in data set [6] is 20–30%. Also, the “change in the fraction of HPG-modified peptides containing Arg48” value in [7] is “large increase”. Also, the “decrease in the fraction of HPG-modified peptides (Arg145, Arg149, Arg505)” value in [7] is > 50%. Besides, the colony formation result in data set [8] (0.5 μM IAG-10 alone) and in [9] (0.5 μM IAG-10 alone) was “does not impair colony formation” throughout. Also, the “colonies formed relative to untreated cells” value in data set [8] (250 μM TMZ + 0.5 μM IAG-10 cotreatment, 1 h, 10 days culture) is ~ 40%. In [9] (TMZ + 0.5 μM IAG-10), the “colony forming ability, cotreatment over TMZ alone” value is recorded as “did not show any significant reduction”. In data set [10] (0.5 μM IAG-10 alone, 1 h), the “DNA damage (% DNA in tail) compared to control” value was “approximately twofold”. Further, the figures for the “DNA damage (% DNA in tail)” value in [10] (setting [16]) and in data set [11] (setting [16]) were “increased even further” and “did not increase further”, respectively. Moreover, the “DNA damage (% DNA in tail) over control” value in [11] (0.5 μM IAG-10 alone, 1 h) is given as “did not increase DNA damage over control”. Besides, the “mutation frequency, MMS-damaged DNA over undamaged control plasmid” value in [12] was “approximately twofold”. In addition, the “mutation frequency, undamaged pSP189 plasmid” value in data set [12] was “did not change the mutation frequency”. Besides, the “mutation frequency, control or MMS-damaged DNA” value in [13] was “did not alter the mutation frequency”. Also, in [14], the “effect on turnover number (kcat)” value is listed as “sharp decrease”. Also, the “effect on Michaelis constant” value in data set [15] is on record as “linear increase”. The effect on kcat entry in data set [15] was “no measurable change”.

A word on the IC50: it is the midpoint of a concentration-inhibition curve.
